Experimental data from ChEMBL document CHEMBL3352644, “Selenadiazole derivatives as potent thioredoxin reductase inhibitors that enhance the radiosensitivity of cancer cells” (Eur J Med Chem, 2014).
Values after ≈ are worked out from the molar mass of the structure shown. Active and inactive are the calls of the source. No cut-off for these calls is given here.

Columns and labels:
A-375 [1] = assay: Induction of cell cycle arrest in human A375 cells assessed as accumulation at S phase at 10 ug/mL incubated for 6 hrs followed by irradiation with 8 Gy X-ray at 37 degC for 12 hrs by propidium iodide staining based flow cytometry (reference value: 7.9%); type: functional
Method in brief: (§1)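 A375 cells treated at 10 or 4 µg/ml for 6 h, given 0 or 8 Gy X-ray, then 12 h more. Trypsinized, washed in PBS, fixed overnight in ice-cold 75% ethanol at −20 °C. Stained with propidium iodide, 30 min at 37 °C in the dark; DNA content and sub-G1 population read by flow cytometry.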

A-375 [2] = assay: Induction of ROS generation in human A375 cells at 16 ug/mL incubated for 6 hrs followed by irradiation with 8 Gy X-ray at 37 degC for 12 hrs by DCF and DHE dye based fluorescence assay
A-375 [3] = assay: Induction of cell cycle arrest in human A375 cells assessed as accumulation at G2/M phase at 10 ug/mL incubated for 18 hrs by propidium iodide staining based flow cytometry (reference value: 13.9%); type: functional; method in brief: as §1
A-375 [4] = assay: Induction of ROS generation in human A375 cells at 16 ug/mL […] by DCF and DHE dye based fluorescence assay; type: functional, cell-based
A-375 [5] = assay: Induction of cell cycle arrest in human A375 cells assessed as accumulation at G1/G0 phase at 10 ug/mL incubated for 18 hrs by propidium iodide staining based flow cytometry (reference value: 48.9%); type: functional; method in brief: as §1
A-375 [6] = assay: Induction of cell morphological changes in human A375 cells incubated for 6 hrs followed by irradiation with 8 Gy X-ray at 37 degC for 12 hrs by microscopy; type: functional, cell-based
A-375 [7] = assay: Cytotoxicity against human A375 cells incubated for 6 hrs followed by irradiation with 8 Gy X-ray at 37 degC for 12 hrs by MTT assay; type: functional, cell-based; conditions: A-375, light or radiation study
Method in brief: (§2)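 A375 cells (DMEM, 10% FBS, 37 °C, 5% CO2) seeded at 4 × 10⁴ cells/well and grown to 70–80% confluence. Treated with 0, 1, 2, 4, 8, 16 or 32 µg/ml for 6 h, then given 0 or 8 Gy X-ray (linear accelerator, 1.5 Gy/min), then 12 h more at 37 °C. MTT 4 h, formazan dissolved in DMSO, read at 570 nm; % of control; three repeats.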

A-375 [8] = assay: Induction of cell cycle arrest in human A375 cells assessed as accumulation at G1/G0 phase at 10 ug/mL incubated for 6 hrs followed by irradiation with 8 Gy X-ray at 37 degC for 12 hrs by propidium iodide staining based flow cytometry (reference value: 44.9%); type: functional; method in brief: as §1
A-375 [9] = assay: Induction of apoptosis in human A375 cells assessed as accumulation at subG1 phase at 10 ug/mL incubated for 18 hrs by propidium iodide staining based flow cytometry (reference value: 1.8%); type: functional; method in brief: as §1
A-375 [10] = assay: Induction of cell cycle arrest in human A375 cells assessed as accumulation at S phase at 10 ug/mL incubated for 18 hrs by propidium iodide staining based flow cytometry (reference value: 37.2%); type: functional; method in brief: as §1
A-375 [11] = assay: Induction of ROS generation in human A375 cells at 8 ug/mL […] by DCF and DHE dye based fluorescence assay; type: functional, cell-based
A-375 [12] = assay: Induction of cell shrinkage in human A375 cells incubated for 6 hrs followed by irradiation with 8 Gy X-ray at 37 degC for 12 hrs by microscopy; type: functional, cell-based
Method in brief: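 A375 cells in DMEM with 10% FBS, 37 °C, 5% CO2. Pretreated with agent 6 h, then 0 or 8 Gy X-ray from a linear accelerator at 1.5 Gy/min, room temperature. Incubated a further 12 h; morphology imaged.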

A-375 [13] = assay: Induction of cell cycle arrest in human A375 cells assessed as accumulation at G2/M phase at 10 ug/mL incubated for 6 hrs followed by irradiation with 8 Gy X-ray at 37 degC for 12 hrs by propidium iodide staining based flow cytometry (reference value: 47.2%); type: functional; method in brief: as §1
A-375 [14] = assay: Cytotoxicity against human A375 cells after 18 hrs by MTT assay; type: functional, cell-based; conditions: A-375, 18 h; method in brief: as §2
A-375 [15] = assay: Induction of ROS generation in human A375 cells at 8 ug/mL incubated for 6 hrs followed by irradiation with 8 Gy X-ray at 37 degC for 12 hrs by DCF and DHE dye based fluorescence assay; type: functional, cell-based
Method in brief: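 A375 cells (4 × 10⁴/well) cultured 24 h, then treated 6 h at 8 or 16 µg/ml or at 2 or 4 µg/ml, and given 0 or 8 Gy X-ray. Loaded with H₂DCF or DHE for 30 min at 37 °C in the dark. Fluorescence read at 485/535 nm (DCF) or 480/610 nm (DHE); % of control.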

A-375 [16] = assay: Induction of apoptosis in human A375 cells assessed as accumulation at subG1 phase at 10 ug/mL incubated for 6 hrs followed by irradiation with 8 Gy X-ray at 37 degC for 12 hrs by propidium iodide staining based flow cytometry (reference value: 2.3%); type: functional; method in brief: as §1

`COc1cc(Cn2c(-c3cc(OC)c(OC)c(OC)c3)nc3ccc(-c4ccc5n[se]nc5c4)cc32)cc(OC)c1OC` was tested, and the Activity (A-375 [1]) was 36.8%, the Activity (A-375 [2]) was “Active” and the Activity (A-375 [3]) was 9.4%. For the same compound, the Activity (A-375 [4]) was “Active”, the Activity (A-375 [5]) was 69.3% and the Activity (A-375 [6]) was “Active”. For the same compound, the IC50 (A-375 [7]) was 8 µg/mL (≈ 12.4 µM), the Activity (A-375 [8]) was 60.5% and the Activity (A-375 [9]) was 11.7%. The Activity (A-375 [10]) was 21.3%, the Activity (A-375 [11]) was “Active” and the Activity (A-375 [12]) was “Active”. For the same compound, the Activity (A-375 [13]) was 2.7%, the IC50 (A-375 [14]) was 26.4 µg/mL (≈ 40.9 µM) and the Activity (A-375 [15]) was “Active”. It also gave an Activity (A-375 [16]) of 57.6%.
With `COc1cc(Cn2c(-c3cc(OC)c(OC)c(OC)c3)nc3cc(-c4ccc5n[se]nc5c4)ccc32)cc(OC)c1OC` the Activity (A-375 [6]) was “Active”, the IC50 (A-375 [7]) was 9.2 µg/mL (≈ 14.3 µM) and the Activity (A-375 [12]) was “Active”. For the same compound, the IC50 (A-375 [14]) was 28.3 µg/mL (≈ 43.8 µM).
